Laboratory results reported in ChEMBL document CHEMBL1123503, “Synthesis and biological activity of 3-amino-5-(3,5-diamino-6-chloropyrazin-2-yl)-1,2,4-oxadiazole: an amiloride prodrug” (1986).
Several values for one entry are separate records, joined by “and”; a condition that tells them apart may be missing. Equal values may be shown once.

Assays:
Rattus norvegicus [1] = experiment: Compound was evaluated for diuretic activity determined by the ability to induce electrolytic excretion (Cl-) at a time period of 0-5 hr for dose 9 mg/kg; assay type: functional, Urine
Summary of the method: (§1)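 Female Sprague-Dawley rats weighing 160-170 g were dosed orally at 3, 9, 27 or 81 mg/kg, housed three per cage, with three cages per dose. Urinary Na+, K+ and Cl- (mequiv × 100) and urine volume (mL) were measured over 0-5 h and 0-24 h after dosing. A placebo group was run alongside.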

Rattus norvegicus [2] = experiment: Urine volumes in Sprague-Dawley rats was determined at time period of 0-5 hours dose 27 mg/kg; assay type: functional; summary of the method: as §1
Rattus norvegicus [3] = experiment: Compound was evaluated for diuretic activity determined by the ability to induce electrolytic excretion (Na+) at a time period of 0-5 hr for dose 3 mg/kg; assay type: functional, Urine; summary of the method: as §1
Rattus norvegicus [4] = experiment: Compound was evaluated for diuretic activity determined by the ability to induce electrolytic excretion (K+) at a time period of 0-24 hr for dose 27 mg/kg; assay type: functional, Urine; summary of the method: as §1
Rattus norvegicus [5] = experiment: Compound was evaluated for diuretic activity determined by the ability to induce electrolytic excretion (Na+) at a time period of 0-24 hr for dose 9 mg/kg; assay type: functional, Urine; summary of the method: as §1
Rattus norvegicus [6] = experiment: Urine volumes in Sprague-Dawley rats was determined at time period of 0-5 hours dose 3 mg/kg; assay type: functional; summary of the method: as §1
Rattus norvegicus [7] = experiment: Compound was evaluated for diuretic activity determined by the ability to induce electrolytic excretion (Na+) at a time period of 0-5 hr for dose 27 mg/kg; assay type: functional, Urine; summary of the method: as §1
Rattus norvegicus [8] = experiment: Compound was evaluated for diuretic activity determined by the ability to induce electrolytic excretion (K+) at a time period of 0-5 hr for dose 9 mg/kg; assay type: functional, Urine; summary of the method: as §1
Rattus norvegicus [9] = experiment: Compound was evaluated for diuretic activity determined by the ability to induce electrolytic excretion (Cl-) at a time period of 0-5 hr for dose 81 mg/kg; assay type: functional, Urine; summary of the method: as §1
Rattus norvegicus [10] = experiment: Compound was evaluated for diuretic activity determined by the ability to induce electrolytic excretion (Cl-) at a time period of 0-24 hr for dose 27 mg/kg; assay type: functional, Urine; summary of the method: as §1
Canis familiaris [11] = experiment: Compound was evaluated for percentage recovery from urine after administration of 0.1 mg/kg dose; assay type: functional, organism-based; parameters: dose 0.1 mg/kg; conditions: Canis lupus familiaris
Summary of the method: (§2)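 Catheterized mongrel dogs (average 14-16 kg, 6 per group) were given oral doses of 0.1-1.0 mg/kg. Urine was collected at 0-6 h and 6-24 h. Each 1-mL aliquot was partitioned between saturated Na2CO3 and ethyl acetate, and the organic phase was back-extracted into 0.5 N HCl. Amiloride in the acid phase was read spectrofluorometrically (excitation 365 nm, emission 420 nm). Results are mean ± SD, with % recovery.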

Rattus norvegicus [12] = experiment: Compound was evaluated for diuretic activity determined by the ability to induce electrolytic excretion (K+) at a time period of 0-5 hr for dose 27 mg/kg; assay type: functional, Urine; summary of the method: as §1
Rattus norvegicus [13] = experiment: Compound was evaluated for diuretic activity determined by the ability of to induce electrolytic excretion (Cl-) at a time period of 0-24 hr for dose 3 mg/kg; assay type: functional, Urine; summary of the method: as §1
Rattus norvegicus [14] = experiment: Compound was evaluated for diuretic activity determined by the ability to induce electrolytic excretion (Na+) at a time period of 0-5 hr for dose 9 mg/kg; assay type: functional, Urine; summary of the method: as §1
Rattus norvegicus [15] = experiment: Compound was evaluated for diuretic activity determined by the ability to induce electrolytic excretion (K+) at a time period of 0-24 hr for dose 3 mg/kg; assay type: functional, Urine; summary of the method: as §1
Canis familiaris [16] = experiment: Diuretic activity in mongrel dog was determined by the ability to induce electrolytic excretion (Na+) at a time period of 0-5 hr after administration of 5 mg/kg dose.
Canis familiaris [17] = experiment: Diuretic activity in mongrel dog was determined by the ability to induce electrolytic excretion (CL-) at a time period of 0-5 hr after administration of 5 mg/kg dose.
Rattus norvegicus [18] = experiment: Compound was evaluated for diuretic activity determined by the ability to induce electrolytic excretion (Cl-) at a time period of 0-24 hr for dose 9 mg/kg; assay type: functional, Urine; summary of the method: as §1
Rattus norvegicus [19] = experiment: Compound was evaluated for diuretic activity determined by the ability to induce electrolytic excretion (Na+) at a time period of 0-24 hr for dose 81 mg/kg; assay type: functional, Urine; summary of the method: as §1
Rattus norvegicus [20] = experiment: Compound was evaluated for diuretic activity determined by the ability to induce electrolytic excretion (Cl-) at a time period of 0-5 hr for dose 27 mg/kg; assay type: functional, Urine; summary of the method: as §1
Rattus norvegicus [21] = experiment: Compound was evaluated for diuretic activity determined by the ability to induce electrolytic excretion (K+) at a time period of 0-5 hr for dose 3 mg/kg; assay type: functional, Urine; summary of the method: as §1
Rattus norvegicus [22] = experiment: Compound was evaluated for diuretic activity determined by the ability to induce electrolytic excretion (Na+) at a time period of 0-24 hr for dose 3 mg/kg; assay type: functional, Urine; summary of the method: as §1
Canis familiaris [23] = experiment: Compound was evaluated for urinary levels (mg) after administration at time period
Rattus norvegicus [24] = experiment: Urine volumes in Sprague-Dawley rats was determined at time period of 0-5 hours dose 9 mg/kg; assay type: functional; summary of the method: as §1
Rattus norvegicus [25] = experiment: Compound was evaluated for diuretic activity determined by the ability to induce electrolytic excretion (K+) at a time period of 0-24 hr for dose 81 mg/kg; assay type: functional, Urine; parameters: unit: mequiv × 100; summary of the method: as §1
Rattus norvegicus [26] = experiment: Compound was evaluated for diuretic activity determined by the ability to induce electrolytic excretion (K+) at a time period of 0-5 hr for dose 81 mg/kg; assay type: functional, Urine; summary of the method: as §1
Rattus norvegicus [27] = experiment: Compound was evaluated for diuretic activity determined by the ability to induce electrolytic excretion (Cl-) at a time period of 0-24 hr for dose 81 mg/kg; assay type: functional, Urine; summary of the method: as §1
Canis familiaris [28] = experiment: Compound was evaluated for percentage recovery from urine after administration of 0.3 mg/kg dose; assay type: functional, organism-based; parameters: dose 0.3 mg/kg; conditions: Canis lupus familiaris; summary of the method: as §2
Rattus norvegicus [29] = experiment: Compound was evaluated for diuretic activity determined by the ability to induce electrolytic excretion (Cl-) at a time period of 0-5 hr for dose 3 mg/kg; assay type: functional, Urine; summary of the method: as §1
Rattus norvegicus [30] = experiment: Compound was evaluated for diuretic activity determined by the ability to induce electrolytic excretion (Na+) at a time period of 0-24 hr for dose 27 mg/kg; assay type: functional, Urine; summary of the method: as §1
Rattus norvegicus [31] = experiment: Compound was evaluated for diuretic activity determined by the ability to induce electrolytic excretion (Na+) at a time period of 0-5 hr for dose 81 mg/kg; assay type: functional, Urine; summary of the method: as §1
Rattus norvegicus [32] = experiment: Compound was evaluated for diuretic activity determined by the ability to induce electrolytic excretion (K+) at a time period of 0-24 hr for dose 9 mg/kg; assay type: functional, Urine; summary of the method: as §1
Canis familiaris [33] = experiment: Diuretic activity in mongrel dog was determined by the ability to induce electrolytic excretion (K+) at a time period of 0-5 hr after administration of 5 mg/kg dose.
Rattus norvegicus [34] = experiment: Urine volumes in Sprague-Dawley rats was determined at time period of 0-5 hours dose 81 mg/kg; assay type: functional; summary of the method: as §1
Rattus norvegicus [35] = experiment: Urine volumes was determined in Sprague-Dawley rats at time period of 0-5 hours at 9 mg/kg; assay type: functional
Summary of the method: (§3)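 Female Sprague-Dawley rats (160-170 g) were dosed orally at 3-81 mg/kg, with a placebo group. Housing was three rats per cage and three cages per dose. Urinary Na+, K+ and Cl- (mequiv × 100) and urine volume were measured over 0-5 h and 0-24 h.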

Rattus norvegicus [36] = experiment: Urine volumes was determined in Sprague-Dawley rats at time period of 0-5 hours at 3 mg/kg; assay type: functional; summary of the method: as §3
Rattus norvegicus [37] = experiment: Urine volumes was determined in Sprague-Dawley rats at time period of 0-5 hours at 27 mg/kg; assay type: functional; summary of the method: as §3
Rattus norvegicus [38] = experiment: Urine volumes was determined in Sprague-Dawley rats at time period of 0-5 hours at 81 mg/kg; assay type: functional; summary of the method: as §3
Rattus norvegicus [39] = experiment: Compound was evaluated for diuretic activity to induce electrolytic excretion (Cl-) at a time period of 0-24 hr for dose 3 mg/kg; assay type: functional, Urine; summary of the method: as §3
Rattus norvegicus [40] = experiment: Urine volumes was determined at time period of 0-5 hours for dose 9 mg/kg; assay type: functional; summary of the method: as §3
Rattus norvegicus [41] = experiment: Urine volumes was determined at time period of 0-5 hours for dose 27 mg/kg; assay type: functional; summary of the method: as §3

Compound	Diuretic effect (Rattus norvegicus [1])	Diuretic effect (Rattus norvegicus [3])	Diuretic effect (Rattus norvegicus [4])	Diuretic effect (Rattus norvegicus [5])	Diuretic effect (Rattus norvegicus [7])	Diuretic effect (Rattus norvegicus [8])	Diuretic effect (Rattus norvegicus [9])	Diuretic effect (Rattus norvegicus [10])	Recovery (Canis familiaris [11])	Diuretic effect (Rattus norvegicus [12])	Diuretic effect (Rattus norvegicus [14])	Diuretic effect (Rattus norvegicus [15])	Diuretic effect (Rattus norvegicus [18])	Diuretic effect (Rattus norvegicus [19])	Diuretic effect (Rattus norvegicus [20])	Diuretic effect (Rattus norvegicus [21])	Diuretic effect (Rattus norvegicus [22])	Urinary level (Canis familiaris [23]) [mg]	Diuretic effect (Rattus norvegicus [25])	Diuretic effect (Rattus norvegicus [26])	other results
Nc1noc(-c2nc(Cl)c(N)nc2N)n1	35	64	79	269	67	4	73	258	36.2% and 22.4%	4	69	79	235	396	32	7	184	0.42	72	5	Urine volume (Rattus norvegicus [2]): 26 mL; Urine volume (Rattus norvegicus [6]): 24 mL; Diuretic effect (Rattus norvegicus [13]): 152; Diuretic effect (Canis familiaris [16]): 6.5; Diuretic effect (Canis familiaris [17]): 4.3; Urine volume (Rattus norvegicus [24]): 28 mL; Diuretic effect (Rattus norvegicus [27]): 344; Recovery (Canis familiaris [28]): 24.2%; Diuretic effect (Rattus norvegicus [29]): 36; Diuretic effect (Rattus norvegicus [30]): 292; Diuretic effect (Rattus norvegicus [31]): 135; Diuretic effect (Rattus norvegicus [32]): 102; Diuretic effect (Canis familiaris [33]): 0.9; Urine volume (Rattus norvegicus [34]): 25 mL
N=C(N)NC(=O)c1nc(Cl)c(N)nc1N [AMILORIDE]	96	156	82	207	180	6	93	180	41.4% and 40%	7	162	83	176	458	105	5	153	0.41	47	6	Urine volume (Rattus norvegicus [35]): 33 mL; Urine volume (Rattus norvegicus [36]): 35 mL; Urine volume (Rattus norvegicus [37]): 36 mL; Urine volume (Rattus norvegicus [38]): 28 mL; Diuretic effect (Rattus norvegicus [39]): 139; Diuretic effect (Rattus norvegicus [27]): 328; Diuretic effect (Rattus norvegicus [40]): 1; Recovery (Canis familiaris [28]): 29.3%; Diuretic effect (Rattus norvegicus [29]): 90; Diuretic effect (Rattus norvegicus [30]): 206; Diuretic effect (Rattus norvegicus [31]): 158; Diuretic effect (Rattus norvegicus [32]): 67; Diuretic effect (Rattus norvegicus [41]): 3.4
